Published values gathered from unrelated publications.
Compare with care: the assays were run in different laboratories.
Target: cAMP-dependent protein kinase catalytic subunit alpha (PRKACA, Homo sapiens, UniProt P17612)

SMILES	read-out	action	method	concentration	measurement	result
CCN(CC)CCNC(=O)c1c(C)[nH]c(/C=C2\C(=O)Nc3ccc(F)cc32)c1C	enzyme activity	inhibitor	–	10 µM	inhibition	59%
CS(=O)(=O)Nc1cccc(-c2csc(NC(=O)CSc3nc4nccnc4c(=O)n3CCc3ccccc3)n2)c1	enzyme activity	inhibitor	–	10 µM	inhibition	5%
CN(C)CCCn1cc(C2=C(c3c[nH]c4ccccc34)C(=O)NC2=O)c2ccccc21	cell-free assay	–	–	0.5 µM	remaining signal	72%
O=C(Nc1cnn(-c2csc(C(=O)NC3COC3)c2)c1)Nc1ccccc1Cl	enzyme activity	inhibitor	–	5 µM	remaining activity	99.8%
COc1ccnn2ncc(-c3ccnc(N(C)C)n3)c12	cell-free assay	–	–	1 µM	remaining signal	100%
CC1=C(C#N)C(c2ccc3c(c2)c(NC(=O)c2ccccc2C)nn3C)C(C#N)=C(C)N1	cell-free assay	–	competition with immobilised ligand	1 µM	remaining binding	77%
CC(C)(C)C(=O)c1sc(NC2CCCCC2)nc1N	enzyme activity	inhibitor	–	10 µM	remaining activity	106%
CCCCN(CCCC)C(=O)CN1C[C@H](c2cc(OC)c3c(c2)OCO3)[C@@H](C(=O)O)[C@@H]1CC(C)(C)CCC	cell-free assay	–	competition with immobilised ligand	1 µM	remaining binding	100%
COc1cc(Nc2cnc(C#N)c(O[C@H](C)CN(C)C)n2)ncc1-c1cnn(C)c1	enzyme activity	inhibitor	radiometric	1 µM	remaining activity	104%
COc1cc(Cl)c(C(=O)N[C@@H](CN[C@H]2CC[C@@H](N)CC2)Cc2ccc(C#N)cc2)cc1-c1ccc(CN[C@H](C)c2ccc(C)cc2)o1	enzyme activity	inhibitor	–	1 µM	remaining activity	106%
CC(C)(O)[C@H]1CC[C@H](Nc2ccc3ncc(-c4cccc(C(F)(F)F)c4)n3n2)CC1	enzyme activity	inhibitor	–	1 µM	remaining activity	99.4%
COc1cc2ncnc(Nc3ccc(Oc4ccccc4)c(C)c3C)c2cc1OC	enzyme activity	inhibitor	–	1 µM	inhibition	4%
CN(C)C1CCN(CC#Cc2nn(C3CCCC3)c3nc(NCc4ccccc4)ncc23)C1 (centres unmarked)	enzyme activity	inhibitor	FRET	0.1 µM	inhibition	3%
Cn1c2c(Cl)c(Cl)ccc2c2cn[nH]c(=O)c21	thermal stability	–	DSF	10 µM	ΔTm	0.6 °C
CC(C)c1ccc(NC(=O)c2cccs2)c(-c2nc3ccccc3[nH]c2=O)c1	enzyme activity	inhibitor	–	1 µM	activity vs control	108%
FC(F)c1nc2ccccc2n1-c1nc(N2CCOCC2)nc(N2CCOCC2)n1	enzyme activity	inhibitor	–	10 µM	remaining activity	76%
O=C(NS(=O)(=O)c1ccc(NCC2CCOCC2)c([N+](=O)[O-])c1)c1ccc(N2CCN(Cc3ccc(C(F)(F)F)cc3-c3ccc(Cl)cc3)CC2)cc1Oc1cnc2[nH]ccc2c1	cell-free assay	–	competition with immobilised ligand	1 µM	remaining binding	76%
Cn1c2c(Cl)c(Cl)ccc2c2cc[nH]c(=O)c21	thermal stability	–	DSF	10 µM	ΔTm	0.8 °C
NS(=O)(=O)c1cc(NC(=O)Cc2ccccc2)ccc1Oc1cccc(Cl)c1	cell-free assay	–	competition with immobilised ligand	1 µM	remaining binding	94%
Cn1c2c(c3ccccc31)C(C#N)C(C)(C)NC2=O (centres unmarked)	thermal stability	–	DSF	10 µM	ΔTm	0.2 °C
CN(C)CC#Cc1ccc(OCCCc2sc(N3CCc4cccc(C(=O)Nc5nc6ccccc6s5)c4C3)nc2C(=O)O)c(F)c1	cell-free assay	–	competition with immobilised ligand	1 µM	remaining binding	89%

SMILES	read-out	action	method	concentration	measurement	result
Cc1ccc(C(=O)Nc2ccc(CN3CCN(C)CC3)c(C(F)(F)F)c2)cc1C#Cc1cnc2cccnn12	enzyme activity	inhibitor	–	23.5 nM	remaining activity	53%
Cc1ccc(NC(=O)c2ccc(C)c(C(F)(F)F)c2)cc1C#Cc1nn(C2CCC(O)CC2)c2ncnc(N)c12 (centres unmarked)	cell-free assay	inhibitor	–	10 µM	remaining signal	60%
Cn1c2c(c3ccc(Cl)c(Cl)c31)C(C#N)C1(CCNCC1)NC2=O (racemic)	thermal stability	–	DSF	10 µM	ΔTm	3.3 °C
Cn1cnc(Br)c1C1=CN(c2ncnc3[nH]cnc23)CCS1	enzyme activity	inhibitor	radiometric	50 nM	inhibition	21.5%
Cn1c(=O)n(-c2ccc(C(C)(C)C#N)cc2)c2c3cc(-c4cnc5ccccc5c4)ccc3ncc21	enzyme activity	inhibitor	–	10 µM	remaining activity	82%
O=C(NCCCC1CCCCC1)c1ccc(CNC(=O)c2cnn(-c3ccccc3)c2C(F)(F)F)cc1	cell-free assay	–	competition with immobilised ligand	0.1 µM	remaining binding	100%
FC(F)(F)Oc1cccc(-c2cnc3ccc(-c4ccncc4)nn23)c1	enzyme activity	inhibitor	radiometric	1 µM	activity vs control	95%
CN(c1nccc(-c2cnn3ncccc23)n1)C1CC1	cell-free assay	–	–	1 µM	remaining signal	100%
C=CC(=O)Nc1cc(Nc2nccc(Nc3cc(Cl)c(F)cc3C(C)(C)O)n2)c(OC)cc1N1CC[C@@H](N(C)C)C1	enzyme activity	inhibitor	–	1 µM	inhibition	7%
CC(C)(C)c1nc2c(s1)c1nc(N)ncc1c1ccc(NS(=O)(=O)c3c(F)cccc3F)c(F)c12	enzyme activity	inhibitor	radiometric	1 µM	remaining activity	104%
O=C1NC(=O)c2cc(Nc3ccc(F)cc3)c(Nc3ccc(F)cc3)cc21	cell-free assay	inhibitor	–	0.5 µM	remaining signal	94.5%
CN(c1ncccc1CNc1nc(Nc2ccc3c(c2)CC(=O)N3)ncc1C(F)(F)F)S(C)(=O)=O	enzyme activity	inhibitor	–	1 µM	inhibition	78.4%
CS(=O)(=O)N1CCCC(NC(=O)[C@H](CCC2CCCCC2)NC(=O)c2ccc(CNC(=O)c3cnc4ccccn34)cc2)C1 (some centres unmarked)	cell-free assay	–	competition with immobilised ligand	0.1 µM	remaining binding	100%
Cc1ccc(NC(=O)c2ccc(CN3CCN(C)CC3)cc2)cc1Nc1nccc(-c2cccnc2)n1	enzyme activity	inhibitor	–	0.5 µM	activity vs control	95.4%
Cc1ccc(Nc2nccc(N(C)c3ccc4c(C)n(C)nc4c3)n2)cc1S(N)(=O)=O	enzyme activity	inhibitor	–	10 µM	inhibition	19%
CSc1nc(C)c(-c2ccnc(Nc3ccc(N4CCOCC4)cc3)c2)[nH]1	enzyme activity	inhibitor	–	10 µM	inhibition	5%
CC1=C(C#N)[C@@H](c2ccc3[nH]nc(C)c3c2)C(C#N)=C(c2ccc(Cl)cc2)N1	cell-free assay	–	competition with immobilised ligand	1 µM	remaining binding	96.7%
Nc1nc(NC2CCCCC2)sc1C(=O)c1ccccc1	enzyme activity	inhibitor	–	10 µM	remaining activity	97%
Cn1c2c(Cl)c(Cl)ccc2c2cc(N)[nH]c(=O)c21	thermal stability	–	DSF	10 µM	ΔTm	0.1 °C
C[C@@H](N)[C@H]1CC[C@H](C(=O)Nc2ccncc2)CC1	cell-free assay	inhibitor	–	0.5 µM	remaining signal	97.8%
